Compounds with a hit are over-represented: about 6.3% of the library has one in this group of screens.
Ecoli tolC: blocks growth of E. coli BW25113 tolC mutant. hit rate 2.2% among 65,000. growth inhibition, % at 10 µM (by protocol). OD615;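 active = growth inhibition at or above a cutoff equal to the mean over every tested compound plus 3 SD, cut at about 60% in these data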;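 note: growth measured after 20 h incubation at 37 °C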
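test system = E. coli BW25113 ΔtolC::kan bacteria | medium = LB with kanamycin 50 µg/mL | signal = OD at 615 nm | schedule = 37 °C, 20 h exposure | evaluation = % inhibition of E. coli growth | compound dosing = one dose of 10 µM final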
PostGolgi yeast: growth inhibition of a yeast mutant, post-Golgi transport screen. hit rate 0.9% among 98,000. inhibition, % at 10 µM. AID 739. post-Golgi transport phenotypic cell assay;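 note: yeast cells grown in 1536-well plates; yeast grown about 18 h at 30C before absorbance read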
Ecoli WT expand: growth inhibitors of E. coli BW25113 wild type | hit rate 0.15% among 98,000 | AID 710 | OD600 absorbance | growth inhibition, % at 100 µM;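 active = growth inhibition above about 50% at one test dose, limit read from the data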;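 note: growth measured after 20 h incubation at 37 °C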
PostGolgi ctrl: yeast control strain growth, post-Golgi counter-screen; efflux-deficient yeast background strain, growth absorbance A615, 16 h; inhibition, % at 10 µM; hit rate 5% among 98,000; AID 738
Numbers without * were called inactive; x = no result shown. Cut-off read from the data, not from the text of the source, unless noted: active = inhibition above about 30%; inactive = the rest.

SMILES | Ecoli tolC | PostGolgi yeast | Ecoli WT expand | PostGolgi ctrl
CC(C)(C)NC(=S)NCc1cccnc1 | x | -1.9 | -2.0 | -3.1
CCCS(=O)(=O)N1CCN(C(=O)COc2ccc(-c3ccccc3)cc2)CC1 | 0.7 | 10.7 | -15.0 | 3.0
O=C(OCc1ccccc1Cl)c1ccc(-n2cnnc2)cc1 | -3.9 | 0.0 | -11.0 | 12.2
COc1ccc(S(=O)(=O)CCC(=O)O)cc1 | -4.7 | 0.6 | -3.0 | 33.7*
COc1cc(S(=O)(=O)N2CCN(c3ccccc3F)CC2)ccc1Cl | 51.8 | 0.9 | -3.0 | 47.9*
Cc1ccc(N2C(=O)/C(=C\c3ccco3)SC2=S)cc1 | x | -5.9 | -8.0 | 32.0*
COc1cc(OC)cc(C(=O)N(Cc2nc(-c3cccc(C)c3)no2)C(C)C)c1 | 66.6* | -5.2 | -10.0 | 9.7
Cc1cc(C)cc(Oc2nc(-c3ccccc3)cc(C)c2S(C)(=O)=O)c1 | x | 0.3 | -8.0 | 45.1*
Cc1cc(NC(=O)c2cc3nc(C4CC4)cc(C(F)(F)F)n3n2)no1 | -17.5 | 11.6 | -5.0 | 31.0*
CCCC1=C(C(=O)OCC)C(c2cc(Cl)cc(OC)c2OCC(=O)OCC)NC(=O)N1 (stereo unspecified) | 82.5* | -0.3 | 6.0 | 10.7
CCCc1cc(=O)[nH]c(SCC(=O)N(C)C2CCS(=O)(=O)C2)n1 (stereo unspecified) | -9.2 | 1.4 | -3.0 | 11.3
Brc1ccccc1OCCCn1cnc2ccccc21 | x | 0.3 | 11.0 | 30.3*
O=C(COC(=O)COc1ccc(Nc2ccccc2)cc1)NCc1ccco1 | -0.7 | -0.5 | -5.0 | 5.0
CCOc1cc(C(=O)OCC(=O)NCc2ccco2)cc(OCC)c1OCC | 1.9 | -0.5 | -8.0 | -2.4
Cc1ccc(OCc2nc(C#N)c(NCc3ccc4c(c3)OCO4)o2)cc1 | 81.3* | 1.4 | -11.0 | 31.2*
CCOC(=O)C1CCCn2c1nc1sc3c(c1c2=O)CCCC3 (stereo unspecified) | -1.0 | -6.6 | 14.0 | 38.2*
COc1cc(/C=N\NC(=O)c2sc(N)nc2C)cc(OC)c1OC | x | -4.5 | 2.0 | 12.1
O=c1c2ccccc2sn1-c1ccccc1 | x | 4.7 | 100.0* | 16.1
CCC(NC(=O)OC(C)(C)C)C(=O)Oc1ccc2c3c(c(=O)oc2c1)CCC3 (stereo unspecified) | 7.2 | 6.6 | 10.0 | 13.5
O=C(OCC(=O)N1CCN(C(=O)c2ccco2)CC1)c1cc(-c2ccccc2)nc2ccccc12 | 27.6 | 43.6* | -14.0 | 47.5*
O=C(CSc1nc2cc3ccccc3cc2[nH]1)Nc1ccc(F)cc1 | x | 2.0 | -9.0 | 54.7*
COCCCNCC(=O)Nc1ccc(OC(F)(F)F)cc1 | -15.5 | 9.3 | -12.0 | 42.5*
COc1cc(OC)c2c(C)c(Cl)c(=O)oc2c1 | -5.3 | -1.6 | 0.0 | 9.8
COc1ccc([C@@H]2[C@H]3C(=O)N(c4cccc(C(F)(F)F)c4)C(=O)[C@H]3ON2C)cc1 | x | -5.3 | 0.0 | -2.1
NC(=O)C1CCN(Cc2nc(-c3ccccc3)no2)CC1 | -4.7 | -11.4 | 3.0 | 2.7
SMILES | Ecoli tolC | PostGolgi yeast | Ecoli WT expand | PostGolgi ctrl
COc1ccc(S(=O)(=O)Nc2ccc(S(=O)(=O)N3CCCCC3)cc2)cc1 | 73.5* | -0.5 | 1.0 | 8.2
CCCN(CCC)S(=O)(=O)c1ccc(C(=O)Nc2nnc(-c3cccc(OC)c3)o2)cc1 | 100.0* | x | x | x
CN(C)c1nc(N)nc(CSc2nnnn2-c2ccccc2)n1 | x | 1.2 | 0.0 | 2.1
COc1ccc2oc(=O)c(-c3nnc(NCc4ccco4)s3)cc2c1 | 9.1 | 39.8* | -12.0 | -3.2
O=C(Cn1c(=O)n(Cc2ccc3c(c2)OCO3)c(=O)c2ccccc21)N1CCCc2ccccc21 | 12.6 | 8.8 | -22.0 | 49.9*
COc1ccccc1N1CCN(C(c2ccc(Cl)cc2)c2nnnn2C(C)(C)C)CC1 (stereo unspecified) | 66.0* | 4.3 | -19.0 | 44.1*
COc1ccc(S(=O)(=O)N2CCCCCC2)cc1N(C)S(=O)(=O)c1ccc(Cl)cc1 | x | -5.3 | -2.0 | 16.4
COc1ccccc1-c1nnc(NC(=O)c2ccc(S(=O)(=O)N(C)C)cc2)o1 | 96.0* | 7.8 | 0.0 | 4.0
CCOc1ccccc1Oc1c(C)oc2c(CN3CCN(C)CC3)c(O)ccc2c1=O | -17.2 | -6.5 | 0.0 | 0.4
COc1cc(NC(=O)NCc2ccncc2)cc(OC)c1OC | -6.3 | 1.8 | -3.0 | 3.9
CCSc1nc2c(c(=O)n(C)c(=O)n2C)n1Cc1ccc(Cl)cc1 | 39.7 | x | x | x
O=C(OCc1cnc(Cl)s1)c1cccc(Cl)c1Cl | x | 8.0 | -2.0 | 12.2
O=C(CCS(=O)(=O)c1cccc2nsnc12)NCc1ccccc1Cl | x | 2.1 | 10.0 | 10.1
CC(C)(C)c1ccc(OCC(=O)NCc2ccco2)c(Br)c1 | 100.0* | 6.5 | 3.0 | 11.9
O=S(=O)(Nc1cccc2c1ccc1cccn12)c1cccs1 | x | 15.3 | 3.0 | -2.8
Nn1c(SC/C=C/c2ccccc2)nnc1-c1ccncc1 | -3.2 | 17.8 | 8.0 | 3.2
COc1cccc(-n2nnnc2S(C)(=O)=O)c1 | x | 17.4 | 33.0 | 30.3*
Cc1nnc(NC(=O)c2sc3ccccc3c2Cl)s1 | 11.0 | 6.3 | 0.0 | 54.0*
Cc1cc(-n2c(C)cc(C(=O)CSc3ncnc4ccccc34)c2C)no1 | 12.1 | -0.3 | -6.0 | 40.4*
CC(OC(=O)c1ccco1)C(=O)NCc1cccs1 (stereo unspecified) | -13.9 | 10.3 | -4.0 | -15.9
Cc1nn(-c2ccccc2)c2c1C1(C(=O)N3c4c(cccc41)C(C)CC3(C)C)C(C#N)=C(N)O2 (stereo unspecified) | x | 2.4 | 3.0 | 11.4
Cc1c(C(=O)N2CCN(CCc3ccccc3)CC2)oc2ccccc12 | 9.8 | 7.0 | 13.0 | 13.1
O=C(Nc1ccc(N2CCOCC2)cc1)c1cn2ccccc2n1 | x | -4.2 | 5.0 | -4.8
O=C(C1CCN(S(=O)(=O)N2CCOCC2)CC1)N1CCOCC1 | -19.9 | 0.0 | -7.0 | 30.7*
O=C(CSc1nc2ccccc2[nH]1)Nc1c(F)cccc1F | x | -2.4 | 16.0 | -9.4
SMILES | Ecoli tolC | PostGolgi yeast | Ecoli WT expand | PostGolgi ctrl
Cc1ccc(C(=O)CC2(O)C(=O)N(Cc3ccccc3)c3ccccc32)o1 (stereo unspecified) | 13.2 | 0.3 | -2.0 | 10.8
Cc1cccc(NC(=O)c2ccccc2O)c1C | 52.9 | -9.0 | 20.0 | 17.1
Brc1ccc(OCc2ccccc2)c(CNCc2ccncc2)c1 | x | 101.3* | 13.0 | 94.9*
Cc1cc2oc(C(=O)NCc3ccncc3)c(C)c2cc1C | 32.7 | -6.8 | 4.0 | 36.4*
Clc1ccc(OCc2nc(-c3ccncc3)no2)c(Cl)c1 | 19.5 | 44.0* | 12.0 | 36.9*
CCCc1cc(C(=O)Nc2cccnc2Cl)no1 | x | -0.3 | 7.0 | 30.2*
O=C(Nc1ccccc1N1CCCCC1)c1cccs1 | 99.7* | 2.3 | -6.0 | 51.0*
C=CCn1c(SCC(=O)Nc2ncc(Cc3cc(Cl)ccc3Cl)s2)nnc1-c1ccncc1 | x | -4.2 | -1.0 | 4.2
CC(=O)N1CCCc2cc(S(=O)(=O)N3CCN(c4ccccn4)CC3)ccc21 | 22.9 | 0.0 | 6.0 | 7.5
O=C(O)CCCC(=O)Nc1ccc(C(=O)NCc2cccnc2)cc1 | -11.5 | -15.4 | 4.0 | 36.3*
O=C(O)CCc1nnc2n(Cc3ccc(F)cc3)c(=O)c3ccccc3n12 | -21.8 | 43.8* | -13.0 | -4.2

High-throughput results as filed in PubChem.
